From PubChem
Sampled rows, rich in hits. Any-hit rate of the full collection: about 3%.
Hsp70 activator – transcriptional activators of Hsp70; HeLa Hsp70 promoter luciferase reporter, luminescence; scaled: vehicle 0, proteasome-inhibitor control 100%; activation, % at 10 µM; 200,000 compounds, 0.04% hits; AID 1203;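 active = activation above the mean across all tested compounds plus 3 SD, cutoff set per campaign, cut at about 5.5% in these data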;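 also: 100% = MG132 at 30 µM as the positive control and 0% = DMSO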
NPY-Y2 antag – antagonists of human neuropeptide Y receptor Y2 | NPY-Y2 expressing cells, antagonist mode | inhibition, % at 2.7 µM | 140,000 compounds, 0.99% hits | AID 793;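 also: 0% = vehicle with agonist challenge and 100% = reference antagonist with challenge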
Target sequence (P49146 whole entry, looked up): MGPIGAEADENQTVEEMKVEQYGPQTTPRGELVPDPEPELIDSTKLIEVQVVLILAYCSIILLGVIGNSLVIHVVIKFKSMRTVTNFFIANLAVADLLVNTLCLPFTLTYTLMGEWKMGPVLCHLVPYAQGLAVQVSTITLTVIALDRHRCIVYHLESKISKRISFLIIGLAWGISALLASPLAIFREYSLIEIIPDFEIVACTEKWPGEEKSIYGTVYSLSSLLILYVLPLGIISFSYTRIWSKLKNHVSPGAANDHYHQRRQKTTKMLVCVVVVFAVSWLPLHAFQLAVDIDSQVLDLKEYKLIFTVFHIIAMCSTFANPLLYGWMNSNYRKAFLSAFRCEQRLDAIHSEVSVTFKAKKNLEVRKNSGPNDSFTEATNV
Wee1 stabilizer – blocks degradation of human Wee1 kinase | P30291 | HeLa Luc-Wee1K328M stability, luciferase luminescence; 100% = proteasome inhibitor MG132 effect | reporter increase, % at 5 µM | 220,000 compounds, 1.2% hits;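 active = activation above the mean of all tested compounds plus 3 SD, set per screening run, cut at about 8.8% in these data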;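 also: cells exposed to compound for 20 h before luminescence read; 0% = DMSO alone and 100% = MG132 at 30 µM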
NPY-Y1 antag – NPY-Y1 (human) receptor antagonism. P25929. HEK293-CNG Y1 cells, membrane potential fluorescence; NPY at EC95, then isoproterenol. inhibition, % at 3.6 µM. 200,000 compounds, 1% hits. AID 1040;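 active = inhibition above the campaign mean inhibition of all tested compounds plus 3 SD, cut at about 20% in these data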;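 also: 0% = DMSO wells given NPY plus isoproterenol and 100% = isoproterenol alone without NPY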
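System: HEK293 cells with Y1 receptor plus CNG channel / Probe or stimulus: NPY 25 nM then isoproterenol 1 µM plus Ro 20-1724 25 µM / Compound: one concentration, 3.6 µM, in 0.4% DMSO / Schedule: compound incubation 1 h at room temperature, readout 45 min post-stimulation / Measured by: membrane potential fluorescence / Read-out: % inhibition of NPY effect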
NPY-Y1 PAM-ag – potentiates or activates human NPY-Y1 receptor; 220,000 compounds, 0.37% hits; NPY-Y1 expressing cells, potentiator/agonist activation; activation, % at 3.6 µM; AID 1304; P25929; in the data active = activation above about 33%, passing the limit was not always enough;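 also: cells stimulated with NPY at EC10 then isoproterenol at EC100; 0% = low agonist plus stimulus and 100% = saturating agonist plus stimulus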
NPY2 pot ag – potentiates or activates human NPY-Y2 receptor. P49146. cells expressing NPY-Y2, potentiator/agonist read-out. activation, % at 3.6 µM. 220,000 compounds, 0.45% hits. AID 1359; in the data active = activation above about 27%;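 also: cells stimulated with NPY near EC25 plus isoproterenol at EC100; 0% = vehicle plus submaximal agonist and 100% = vehicle plus saturating agonist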
NPY1 antag conf – human NPY-Y1 antagonism, confirmation; inhibition, % at 3.6 µM; 1,200 compounds, 21% hits; AID 1254; shares compounds with NPY-Y1 antag; HEK293-CNG NPY-Y1, membrane potential fluorescence, cAMP; NPY challenge against isoproterenol-raised cAMP; in the data active = inhibition above about 20%;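 also: 0% = vehicle with agonist plus stimulus and 100% = stimulus alone without agonist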
NPY-Y2 antag ct – counter-screen for NPY-Y1 antagonists: human NPY-Y2 antagonism | shares compounds with NPY-Y1 antag | HEK293 NPY-Y2 CNG membrane potential fluorescence; cells given NPY, then isoproterenol | inhibition, % at 3.6 µM | 1,200 compounds, 28% hits | AID 1255;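 also: 0% = DMSO with agonist challenge and 100% = reference antagonist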
Hsp70 act dose – activates Hsp70 transcription in dose response | calls only at 99 µM | HeLa hsp70.1pr-luc reporter, luciferase luminescence | shares compounds with Hsp70 activator | 70 compounds, 10% hits | AID 1252;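 active = over 50% activation at some tested dose; inactive = under 50% activation at every tested dose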
Wee1 stab conf – human Wee1 degradation inhibition, confirmation; shares compounds with Wee1 stabilizer; HeLa Luc-Wee1K328M degradation, luminescence; vehicle 0%, proteasome-blocked wells 100%; activation, % at 5 µM; 1,100 compounds, 4% hits; AID 1410; in the data active = activation above about 8.9%
* marks the source's active call; other numbers are inactive results; i = inactive; nt = not tested or not shown; + = active, no number. Rule as the data show it, unless noted: active = inhibition above about 17%; inactive = the rest.

SMILES	Hsp70 activator	NPY-Y2 antag	Wee1 stabilizer	NPY-Y1 antag	NPY-Y1 PAM-ag	NPY2 pot ag	Hsp70 act dose	others
O=C(OCn1ncc(Cl)c(Cl)c1=O)c1ccccc1Cl	7.4*	3	2	2	-8	-6	+
Cc1nc(NCc2ccccn2)c2c3c(sc2n1)CCCC3	0	nt	0	46*	7	-13	nt	NPY1 antag conf=15;NPY-Y2 antag ct=9
O=C(OCn1ncc(Cl)c(Cl)c1=O)c1ccc(F)cc1	13*	8	3	-1	27	3	i
Cc1cccc2cc(CN(Cc3ccco3)C(=O)Nc3cccc(C#N)c3)c(Cl)nc12	0	9	0	34*	-27	-32	nt	NPY1 antag conf=19;NPY-Y2 antag ct=9
CCOC(=O)C1=C(c2ccccc2)O/C(=C(/C#N)C(F)(F)F)S1	1	12	24*	32*	-39	-14	nt	NPY1 antag conf=10;NPY-Y2 antag ct=42*;Wee1 stab conf=87*
O=C(NCc1ccccc1)N1CCC(n2cnc3cc(F)ccc32)CC1	0	1	-1	-5	8	-11	nt
CN(Cc1ccco1)C(=O)Cn1nc(-c2ccc(Cl)cc2)ccc1=O	9.3*	nt	1	4	-3	-1	i
CC(C)CC(c1nnnn1C(C)C)N1CCN(c2cccc(Cl)c2)CC1 (stereo not given)	0	13	-3	37*	-2	-36	nt	NPY1 antag conf=13;NPY-Y2 antag ct=5
O=[N+]([O-])c1ccccc1C1Nc2cccc3cccc(c23)N1	30*	0	3	4	-20	-18	i
Cc1ccccc1SCCNC(=O)c1ccccc1Br	0	nt	-3	9	5	-3	nt
COc1ccc(N(C)S(=O)(=O)c2ccc(Cl)c(C(=O)NCCc3ccc(Cl)cc3)c2)cc1	0	nt	-2	29*	5	5	nt	NPY1 antag conf=9;NPY-Y2 antag ct=10
O=C(NC1CCCCC1)C(c1ccc2ncccc2c1)N(Cc1cccs1)C(=O)c1cccs1 (stereo not given)	0	3	2	32*	-10	3	nt	NPY1 antag conf=5;NPY-Y2 antag ct=6
Cc1cc2nc(SCCOC(=O)Nc3ccccc3)nc(C)c2cc1C	0	6	1	23*	-32	-3	nt	NPY1 antag conf=4;NPY-Y2 antag ct=14
Nc1nc(CCl)nc(Nc2cccc3ccccc23)n1	nt	nt	7	nt	-8	-8	nt
CCOC(=O)Cn1c(S(=O)(=O)Cc2ccc(Cl)cc2)nc(-c2ccccc2)c1-c1ccccc1	0	5	-1	6	-3	-9	nt
O=C1NC(=O)C2(COC3(CCCC3)OC2)S1	28*	2	-3	2	-21	14	i
COc1ccccc1C1Nc2cccc3cccc(c23)N1	24*	1	-1	-5	-5	-1	i
COC(=O)Nc1ccc(S(=O)(=O)NCc2ccccn2)cc1	5.8*	nt	-2	41*	6	8	i	NPY1 antag conf=5;NPY-Y2 antag ct=0
Cc1ccc2cc3cc(C(=O)NCCCN4CCCCCC4)oc3nc2c1	0	1	-3	1	-15	-5	nt
Oc1ccccc1C1Nc2cccc3cccc(c23)N1	0	2	-1	-7	-6	9	nt
Cc1ccc(Nc2cc(C)nn2-c2nc(C)cc(=O)[nH]2)cc1	90*	5	129*	8	-53	-30	i	Wee1 stab conf=123*
Cc1ccc2oc(C(=O)NCc3ccc4c(c3)OCO4)c(C)c2c1	0	15	-2	3	-20	-20	nt
CN(C(=S)NC(=O)Cc1ccccc1)c1ccccc1	0	nt	-3	0	0	-2	nt
Cc1cc(=O)[nH]c(NCCO)n1	0	nt	-1	4	7	11	nt
Cc1ccc(S(=O)(=O)CC(=O)c2ccc3c(c2)OCCO3)cc1	nt	nt	1	nt	-29	-10	nt
SMILES	Hsp70 activator	NPY-Y2 antag	Wee1 stabilizer	NPY-Y1 antag	NPY-Y1 PAM-ag	NPY2 pot ag	Hsp70 act dose	others
Cn1c(CCN2CCOCC2)nc2cc(NC(=O)COc3ccc(Cl)cc3)ccc21	8.7*	0	-3	1	-12	14	i
O=C1CCC(C(=O)OCC(=O)C23CC4CC(CC(C4)C2)C3)N1 (stereo not given)	0	0	-4	23*	22	-2	nt	NPY1 antag conf=-2;NPY-Y2 antag ct=1
O=C(/C=C\Nc1ccc(S(=O)(=O)Nc2ncccn2)cc1)c1ccccc1	nt	nt	1	nt	6	-14	nt
CCOC(=O)CNc1nc(Cl)nc(NC(C)(C)C)n1	0	nt	-1	2	19	-4	nt
Cc1ccc(SCCOCCN2CCc3ccccc3C2)cc1	0	17	-1	15	-30	-5	nt
COCC(=O)N(Cc1cc2cc(OC)ccc2[nH]c1=O)c1ccc(C)cc1	0	1	1	4	13	13	nt
O=S(=O)(c1ccc(Br)cc1)n1c(Cc2ccccc2)nc2ccccc21	0	4	0	21*	3	-4	nt	NPY1 antag conf=3;NPY-Y2 antag ct=4
ON(Cc1c(F)cccc1Cl)Cc1c(F)cccc1Cl	nt	nt	-2	nt	12	4	nt
CCOC(=O)/C(=C\c1cccnc1)C(=O)c1cc(C(C)=O)c(Nc2ccccc2)s1	17*	8	2	8	-16	-13	i
N#C/C(=C\c1ccncc1)c1nc2c(s1)CCCC2	0	nt	0	3	-11	-14	nt
CCOC(=O)Nc1ccc2c(c1)N(C(=O)N1CCN(C)CC1)c1ccccc1CC2	0	nt	0	9	-3	5	nt
CCOC(=O)C1CCN(CC(=O)Nc2cc(S(=O)(=O)N3CCOCC3)ccc2C)CC1	0	nt	0	4	-19	-12	nt
CN(C)c1cccc(C(=O)OCC(=O)Nc2ccccc2-c2ccccc2)c1	0	4	0	2	-15	3	nt
COc1ccc(CN(C(=S)Nc2ccccc2)C2CC(=O)N(c3ccc(F)cc3)C2=O)cc1 (stereo not given)	0	-3	-2	-17	12	19	nt
O=C(Cn1c(=O)sc2ccccc21)Nc1ccccc1	0	2	-1	-7	-6	7	nt
COC(=O)c1c(C)oc2ccc(N(C(=O)c3ccncc3)S(=O)(=O)c3ccccc3)cc12	0	7	1	-2	-17	4	nt
COc1cc(OC)nc(-n2ncc(Br)c(Br)c2=O)n1	30*	-1	-1	-8	8	0	+
